According to ChEMBL document CHEMBL1141383, “Polycationic sulfonamides for the sequestration of endotoxin” (J Med Chem, 2007):

How the values were obtained:
[1] = Binding affinity to lipid A moiety of LPS in gram negative bacteria by fluorescent-based displacement assay
In short: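 LPS binding measured by automated rapid-throughput fluorescence displacement of the probe BODIPY-TR cadaverine from LPS. ED50 is the concentration displacing 50% of LPS-bound probe. Run in triplicate, with polymyxin B as reference and negative and positive controls.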

HEK293 = experiment: Inhibition of LPS-induced NF-kappaB production in HEK293 cells; format: functional, cell-based; conditions: Homo sapiens
In short: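 HEK293 cells cotransfected with TLR4, CD14 and MD2 were stimulated with LPS, and induction of NF-κB was quantified. IC50 is the concentration inhibiting 50% of the response. Run in triplicate with polymyxin B reference and negative and positive controls.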

Mus musculus [2] = experiment: Protection against LPS-induced lethality in galactosamine-sensitized CF1 mouse model of septic shock at 8 mg/kg after 24 hrs; format: functional, organism-based; set-up: dose 8 mg/kg
In short: (§1)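 Female outbred CF-1 mice, 9–11 weeks old and 22–28 g, were sensitized with D-galactosamine. Cohorts of five received graded compound doses in saline i.p. in one flank, immediately before an i.p. challenge of 200 ng E. coli 0111:B4 LPS (2× LD100) in the other flank. Lethality was scored at 24 h.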

Blood [3] = experiment: Inhibition of LPS-induced IL6 release in human whole blood; format: functional, tissue-based
In short: (§2)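 Healthy human whole blood, ex vivo, was stimulated with LPS. TNF-α, IL-1β, IL-6, IL-8, IL-10 and IL-12p70 were quantified concurrently by a multiplexed flow-cytometric bead array. IC50 is the concentration inhibiting 50% of the response. Run in triplicate with polymyxin B reference and negative and positive controls.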

Blood [4] = experiment: Inhibition of LPS-induced TNFalpha release in human whole blood; format: functional, tissue-based; in short: as §2
J774.1 = experiment: Inhibition of LPS-induced nitric oxide production in murine J774.1 cells by automated Griess assay; format: functional, cell-based; conditions: Mus musculus
In short: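 Murine macrophage J774A.1 cells were stimulated with 100 ng/mL LPS, and NO was read by automated Griess assay. IC50 is the concentration inhibiting 50% of the response. Run in triplicate with polymyxin B reference and negative and positive controls.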

Blood [5] = experiment: Inhibition of LPS-induced IL8 release in human whole blood; format: functional, tissue-based; in short: as §2
Mus musculus [6] = experiment: Protection against LPS-induced lethality in galactosamine-sensitized CF1 mouse model of septic shock at >2 mg/kg after 24 hrs; format: functional, organism-based; in short: as §1

SMILES | ED50 [1] | IC50 [1] | IC50 (Blood [3]) | IC50 (Blood [4]) | IC50 (J774.1) | IC50 (Blood [5]) | IC50 (HEK293) | Activity (Mus musculus [2]) | Activity (Mus musculus [6])
CCCCCCCCCCCCCCCCS(=O)(=O)NCCCN(CCCNCCCNCCCCNCCCN)CCCNS(=O)(=O)CCCCCCCCCCCCCCCC | 9.31 µM |  |  |  | 5.2 µM |  | 2.68 µM |  | 
CCCCCCCCCCCCS(=O)(=O)NCCNCCCNCCN | 4.77 µM |  |  |  |  |  | 0.686 µM |  | 
CCCCCCCCCCCCS(=O)(=O)NCCCNC/C=C/CNCCCN | 3.83 µM |  |  |  |  |  | 0.522 µM |  | 
CCCCCCCCCCCCCCCCS(=O)(=O)NCCCOCCCCOCCCN | > 5000 µM |  |  |  | 30.9 µM |  | 22.4 µM |  | 
CCCCCCCCS(=O)(=O)NCCCNCCCNCCCCNCCCN | 2.84 µM |  |  |  | 6.47 µM |  | 0.816 µM |  | 
CCCCCCCCCCCCCCCCS(=O)(=O)NCCCN(CCCN)CCCN | 12.3 µM |  |  |  |  |  | 9.19 µM |  | 
CCCCCCCCCCCCCCCCS(=O)(=O)NCCN(CCN)CCN | 3.54 µM |  |  |  |  |  | 0.379 µM |  | 
CCCCCCCCCCCCS(=O)(=O)NCCCNCCCNCCCN | 4.27 µM |  |  |  |  |  | 0.363 µM |  | 
CCCCCCCCCCCCS(=O)(=O)NCCCNCCCNCCCCNCCCNCCCNS(=O)(=O)CCCCCCCCCCCC | 55.2 µM |  |  |  | 5 µM |  | 10.3 µM |  | 
CCCCCCCCCCCCCCCCS(=O)(=O)N(CCCN)CCCCNCCCN | 45.6 µM |  |  |  | 13.7 µM |  | 2.68 µM |  | 
CCCCCCCCCCCCCCCCS(=O)(=O)NCCCN(CCCNCCCCNCCCN)CCCNS(=O)(=O)CCCCCCCCCCCCCCCC | 26.4 µM |  |  |  | 15.1 µM |  | 4.85 µM |  | 
CCCCCCCCS(=O)(=O)NCCNCCCNCCN | 10.6 µM |  |  |  |  |  | 13.8 µM |  | 
CCCCCCCCCCCCCCCCCCS(=O)(=O)NCCCN(CCCNCCCCNCCCN)CCCNS(=O)(=O)CCCCCCCCCCCCCCCCCC | 28.3 µM |  |  |  |  |  | 64 µM |  | 
CCCCCCCCS(=O)(=O)NCCCNCCCNCCCN | 6.7 µM |  |  |  |  |  | 5.56 µM |  | 
CCCCCCCCCCCCCCCCS(=O)(=O)NCCCNCCCNCCCCNCCCNCCCNS(=O)(=O)CCCCCCCCCCCCCCCC | 133 µM |  |  |  | 6.3 µM |  | 11.7 µM |  | 
CCCCCCCCS(=O)(=O)NCCCNC/C=C/CNCCCN | 12.4 µM |  |  |  |  |  | 12.7 µM |  | 
CCCCCCCC(=O)NCCCN(CCCNCCCCNCCCN)CCCNC(=O)CCCCCCC | 1 µM |  |  |  | 9.02 µM |  | 9.76 µM |  | 

The remaining molecules from weak to strong by IC50 (J774.1), led by results:

ED50 [1] | IC50 [1] | IC50 (Blood [3]) | IC50 (Blood [4]) | IC50 (J774.1) | IC50 (Blood [5]) | SMILES | IC50 (HEK293) | Activity (Mus musculus [2]) | Activity (Mus musculus [6])
3.7 µM |  |  |  | 4.42 µM |  | CCCCCCCCCCS(=O)(=O)NCCCNCCCCNCCCN | 0.5 µM |  | 
5000 µM |  |  |  | 4.22 µM |  | CCCCCCCCCCCCCCCCCCS(=O)(=O)NCCCNCCCNCCCCNCCCNCCCNS(=O)(=O)CCCCCCCCCCCCCCCCCC | 6.49 µM |  | 
1.32 µM |  |  |  | 2.48 µM |  | CCCCCCCC(=O)NCCCN(CCCNCCCNCCCCNCCCN)CCCNC(=O)CCCCCCC | 3.17 µM |  | 
3.98 µM |  |  |  | 2.27 µM |  | CCCCCCCCCCCCS(=O)(=O)NCCCN(CCCNCCCCNCCCN)CCCNS(=O)(=O)CCCCCCCCCCCC | 13.2 µM |  | 
2.17 µM |  |  |  | 1.82 µM |  | CCCCCCCCS(=O)(=O)NCCCN(CCCNCCCCNCCCN)CCCNS(=O)(=O)CCCCCCCC | 0.669 µM |  | 
6.64 µM |  |  |  | 1.44 µM |  | CCCCCCCCS(=O)(=O)NCCCNCCCCNCCCN | 33.3 µM |  | 
2.69 µM |  |  |  | 1.34 µM |  | CCCCCCCCCCCCS(=O)(=O)NCCCNCCCCNCCCN | 0.41 µM |  | 
2.4 µM |  |  |  | 1.1 µM |  | CCCCCCCCCCS(=O)(=O)NCCCN(CCCNCCCCNCCCN)CCCNS(=O)(=O)CCCCCCCCCC | 5.17 µM |  | 
2.89 µM |  | 29.4 µM | 32.9 µM | 1.09 µM | 22.4 µM | CCCCCCCCCCS(=O)(=O)NCCCNCCCNCCCCNCCCN | 0.278 µM |  | 
13.5 µM |  |  |  | 0.692 µM |  | CCCCCCCCCCS(=O)(=O)NCCCNCCCNCCCCNCCCNCCCNS(=O)(=O)CCCCCCCCCC | 4.2 µM |  | 
2.6 µM |  |  |  | 0.577 µM |  | CCCCCCCCS(=O)(=O)NCCCNCCCNCCCCNCCCNCCCNS(=O)(=O)CCCCCCCC | 0.607 µM |  | 
6.82 µM |  |  |  | 0.51 µM |  | CCCCCCCCCCCCS(=O)(=O)NCCCN(CCCNCCCNCCCCNCCCN)CCCNS(=O)(=O)CCCCCCCCCCCC | 16.4 µM |  | 
6.01 µM |  | 8.8 µM | 18 µM | 0.48 µM | 15.4 µM | CCCCCCCCCCCCCCCCCCS(=O)(=O)NCCCNCCCCNCCCN | 0.36 µM |  | 
3.87 µM |  | 8.17 µM | 22.1 µM | 0.45 µM | 15.2 µM | CCCCCCCCCCCCCCCCS(=O)(=O)NCCCNCCCCNCCCN | 0.28 µM | Dose-dependent effect | 
1.16 µM |  |  |  | 0.43 µM |  | CCCCCCCCCCS(=O)(=O)NCCCN(CCCNCCCNCCCCNCCCN)CCCNS(=O)(=O)CCCCCCCCCC | 2.2 µM |  | 
2.92 µM |  | 12.1 µM | 30.1 µM | 0.39 µM | 15.3 µM | CCCCCCCCCCCCS(=O)(=O)NCCCNCCCNCCCCNCCCN | 0.19 µM |  | 
2.62 µM |  | 7.77 µM | 11 µM | 0.32 µM | 12.5 µM | CCCCCCCCS(=O)(=O)NCCCN(CCCNCCCNCCCCNCCCN)CCCNS(=O)(=O)CCCCCCCC | 0.3 µM |  | Toxic
4.45 µM |  |  |  | 0.23 µM |  | CCCCCCCCCCCCCCCCCCS(=O)(=O)NCCCNCCCNCCCCNCCCN | 1.06 µM |  | 
4.71 µM | 4.2 µM | 5.92 µM | 14.2 µM | 0.12 µM | 15.1 µM | CCCCCCCCCCCCCCCCS(=O)(=O)NCCCNCCCNCCCCNCCCN | 0.2 µM | Dose-dependent effect | 
